Most compounds without a hit are left out; they make up all but 2.4% or so of the library.
MC4R ag barr: human MC4R agonism via beta-arrestin; P32245; U2OS MC4R beta-arrestin complementation, luminescence; percent of melanotan II response, DMSO zero; activation, % at 8.9 µM; 360,000 tested, 0.98% active; AID 540308;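 active = activation above a per-plate cutoff, the mean activation of sample wells on that plate plus 3 SD, cut at about 8% in these data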
MC4R antagonist: antagonists of human melanocortin 4 receptor (MC4R); inhibition, % at 6.5 µM; AID 540295; 360,000 tested, 0.48% active; MC4R-expressing cells, MTII-stimulated cAMP, LANCE TR-FRET;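 active = inhibition above its plate's cutoff, the mean of tested wells on that plate plus 3 SD, cut at about 29% in these data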
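Assay system: U2OS cells stably expressing human melanocortin 4 receptor (MC4R) / Dosing: 6.5 µM / Timing: compound 30 min, challenge 1 h, detection 1 h / Measured by: Eu-cAMP/anti-cAMP TR-FRET, emission 671 nm / Replicates: singlicate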
HTR5A inv ag: HTR5A inverse agonism, opioid heterodimer counter-screen | P47898 | HTR5A cell line, luminescence | inhibition, % at 9.3 µM | 340,000 tested, 0.083% active; in the data active = inhibition mostly above about 23%, no sharp cut-off; inactive = mostly below about 18%
OPRM1-OPRD1 ag: OPRM1-OPRD1 heterodimerization agonism. P35372+P41143. cells, luminescence. activation, % at 9.3 µM. 340,000 tested, 0.3% active. AID 504326; in the data active = activation above about 18%
HTR5A ag: HTR5A agonism, opioid heterodimer counter-screen | activation, % at 9.3 µM | 340,000 tested, 0.61% active | P47898 | HTR5A agonist assay, luminescence, cell-based; in the data active = activation mostly above about 9.5%, no sharp cut-off; inactive = mostly below about 7.6%
MOR-DOR inv ag: mu-delta opioid heterodimer inverse agonism. P35372+P41143. cell-based MOR-DOR heterodimer luminescence. inhibition, % at 9.3 µM. 340,000 tested, 0.21% active; in the data active = inhibition above about 22%, passing the limit was not always enough
Of the large screens only hits and unclear results are named; the others gave an inactive call.

CCOc1ccc(NC(=O)C2CCCN(S(=O)(=O)c3c(C)noc3C)C2)cc1 (stereo not drawn)	none
COc1cccc(C(=O)COC(=O)c2ccc(NC(=O)c3ccccc3)cc2)c1	MC4R ag barr 8.7
CCC1C(c2ccccc2)N(C)C(c2ccccc2)CC1(O)c1ccccc1 (stereo not drawn)	none
CC(C)c1ccc(S(=O)(=O)N2CCN(C(=O)[C@@H]3CCCN3C(=O)c3cccs3)CC2)cc1	none
CN(C)CCNC(=O)c1cc2c(s1)-c1ccc(Cl)cc1SC2	MC4R ag barr 11, OPRM1-OPRD1 ag 38, HTR5A ag 51
Cc1cccc(OCc2nnc(SCC(=O)N3CCCC3)o2)c1	none
C#CCNC(=O)C1=C[C@@H](c2ccc3c(c2)OCO3)[C@H](CCCO)[C@@H](OCC)O1	HTR5A ag 11
COc1ccccc1NC(=O)COc1ccc(C(=O)NC2CCCc3ccccc32)cc1OC (stereo not drawn)	MC4R ag barr 8.5
O=C(NC1CC1)C1CCN(C2CCN(C(=O)c3ccc4cccc(F)c4n3)CC2)CC1	none
CCOc1ccc(NC(=O)c2cc(OC)nc3ccccc23)cc1	HTR5A ag 12
COc1cc(S(=O)(=O)NCc2cccnc2)c(OC)cc1Br	HTR5A ag 10.0
CCCCc1ccc(NC(=S)N2CCN(C)CC2)cc1	none
O=C(O)C/C(=C\c1cccc(NC(=O)c2ccccc2Cl)c1)c1nc2ccccc2s1	none
O=C(c1ccoc1)N1CCN(c2cc(-c3ccncc3)nc3cc(-c4cccc(Cl)c4)nn23)CC1	MC4R ag barr 8.8 (no result: HTR5A inv ag, OPRM1-OPRD1 ag, HTR5A ag, MOR-DOR inv ag)
CC(=O)Nc1nc2c(s1)C(=O)NCCC2	none
CCc1nnc(SCC(=O)NC2CCCC2)nc1CC	HTR5A ag 9.8
O=c1c2ccc(F)cc2sn1-c1ccccc1	none (no result: HTR5A inv ag, OPRM1-OPRD1 ag, HTR5A ag, MOR-DOR inv ag)
COCC1CCN(C(=O)CCc2nnc(C3(c4ccc(Cl)cc4)CCC3)o2)CC1	none
COc1cccc(OCCn2c(C)c(/C=N/n3cnnc3)c3ccccc32)c1	MC4R ag barr 9.7
CCCNC(=O)Nc1cc(OC)c(OC)cc1Cc1nccc2cc(OC)c(OC)cc12	none
COc1ccc(CCNC(=O)C2C3CCC(C3)C2C(=O)O)cc1OC (stereo not drawn)	none
CCC(CC)C(=O)c1c[nH]c(C(=O)NCc2ccccn2)c1	HTR5A ag 9.1
C/C(=N\Nc1nc2ccccc2[nH]1)c1ccccn1	MOR-DOR inv ag 61
CCn1c(=O)cc(SCC(=O)N2CCN(c3ccccc3F)CC2)c2ccccc21	HTR5A ag 13
O=C(O)c1ccc(NC2=C(Cl)C(=O)c3ccccc3C2=O)cc1	none
O=C(O)C1C2CCC(C2)C1C(=O)NCCc1ccccc1 (stereo not drawn)	HTR5A ag 9.4
COc1ccc(C(=O)NNC(=O)COC(=O)c2sccc2C)cc1	none
Cc1ccc(C(=O)CSc2nnc(-c3c[nH]c4ccccc34)o2)cc1	MC4R ag barr 8.2
CC1(C(=O)NS(=O)(=O)c2ccc3c(c2)CCO3)CCN1C(=O)C1(c2ccc(Cl)cc2)CCC1 (stereo not drawn)	none (no result: HTR5A inv ag, OPRM1-OPRD1 ag, HTR5A ag, MOR-DOR inv ag)
CCOc1ccc(-c2nonc2NC(=O)c2ccco2)cc1OCC	HTR5A ag 12.6
Cc1nc2cc(C(F)(F)F)ccc2n1C1CCN(CC(=O)N2CCOCC2)CC1	HTR5A ag 9.0
CCN(CC(=O)Nc1ccc(NC(C)=O)cc1)C(=O)/C=C/c1cn(-c2ccccc2)nc1-c1ccc(F)cc1	MC4R ag barr 8.4
CCOC(=O)Cn1nc(-c2ccccc2)c2cnc3ccc(CC)cc3c21	MC4R ag barr 8.4
CCN(C(=O)COC(=O)c1ccc(N2C(=O)c3ccccc3C2=O)cc1)C1CCS(=O)(=O)C1 (stereo not drawn)	none
CC1=C(C(=O)Nc2ccccc2)C(c2ccncc2)C(C#N)=C(SCC(=O)NC2CC2)N1 (stereo not drawn)	none
COc1ccc(CN2CCc3c([nH]c4ccccc34)C2)cc1Br	none
CN1CCC(N(C)C(=O)c2cc(S(=O)(=O)N(C)c3ccccc3)ccc2Cl)CC1	none
CC1=C(C(=O)Nc2cccc(C(=O)NCc3ccccc3C)c2)SCCO1	none
COc1ccc(C(=O)NC(=S)Nc2ccc([N+](=O)[O-])cc2C)cc1OC	MC4R ag barr 8.9
C=C(CC1([C@@H](NP(=O)(c2ccccc2)c2ccccc2)[C@H]2C[C@@H]2CCCC)CC1)c1ccccc1	none

High-throughput results as filed in PubChem.
